Laboratory results reported in ChEMBL document CHEMBL2163344, “Immunomodulatory properties of novel nucleotide oligomerization domain 2 (nod2) agonistic desmuramyldipeptides” (J Med Chem, 2012).
Activity calls are given as the source filed them. No cut-off for these calls is given here.

Tests used:
[1] = Cytotoxicity against human PBMCs assessed as residual metabolic activity at 20 uM after 18 hrs by MTS assay; format: ADME, cell-based, PBMC; details: read-out: Activity
Procedure, shortened: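 Ficoll-isolated human PBMC, 1 × 10^6 cells/mL in supplemented RPMI 1640 with 10% FBS, exposed 18 h to 20 μM compound (DMSO ≤0.1% final) in triplicate. Metabolic activity read by MTS (CellTiter 96 AQueous One) and expressed relative to vehicle-treated control.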

[2] = target: T1, Nucleotide-binding oligomerization domain-containing protein 1 (Homo sapiens) (UniProt Q9Y239); assay: Agonist activity at human NOD1 expressed in Ramos blue cells assessed as stimulation of NF-kB/AP-1 activity at 20 uM incubated for 18 hrs using quanti blue assay based SEAP reporter gene assay; format: functional, cell-based
T1 sequence (whole entry): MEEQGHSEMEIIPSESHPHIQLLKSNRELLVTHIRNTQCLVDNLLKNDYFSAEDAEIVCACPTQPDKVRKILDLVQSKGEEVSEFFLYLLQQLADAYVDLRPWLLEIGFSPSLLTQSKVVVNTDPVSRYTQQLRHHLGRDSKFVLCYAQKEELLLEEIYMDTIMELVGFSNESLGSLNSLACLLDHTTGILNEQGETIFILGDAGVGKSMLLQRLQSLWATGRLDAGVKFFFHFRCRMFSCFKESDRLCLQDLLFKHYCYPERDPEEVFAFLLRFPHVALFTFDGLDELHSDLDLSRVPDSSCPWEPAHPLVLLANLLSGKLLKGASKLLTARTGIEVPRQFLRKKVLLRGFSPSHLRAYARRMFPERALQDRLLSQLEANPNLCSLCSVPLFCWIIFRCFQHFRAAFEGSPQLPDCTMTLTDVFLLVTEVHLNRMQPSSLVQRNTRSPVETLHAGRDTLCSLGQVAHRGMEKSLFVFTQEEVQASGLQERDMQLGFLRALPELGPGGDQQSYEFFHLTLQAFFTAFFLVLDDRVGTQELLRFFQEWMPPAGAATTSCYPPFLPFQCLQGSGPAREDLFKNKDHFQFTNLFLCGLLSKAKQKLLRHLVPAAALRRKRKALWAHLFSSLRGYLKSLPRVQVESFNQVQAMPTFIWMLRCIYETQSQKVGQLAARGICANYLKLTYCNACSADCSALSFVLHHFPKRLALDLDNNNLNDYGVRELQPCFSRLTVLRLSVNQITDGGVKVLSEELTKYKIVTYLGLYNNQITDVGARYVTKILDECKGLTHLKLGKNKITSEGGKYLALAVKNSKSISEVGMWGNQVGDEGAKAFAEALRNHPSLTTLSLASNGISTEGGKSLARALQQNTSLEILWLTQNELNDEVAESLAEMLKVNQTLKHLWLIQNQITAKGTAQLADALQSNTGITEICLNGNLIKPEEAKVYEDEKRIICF
Procedure, shortened: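 Ramos-Blue control cells (TLR3/7/9 and Nod1, no Nod2; stable NF-κB/AP-1-inducible SEAP reporter) at 1 × 10^6 cells/mL, exposed 18 h to 20 μM compound. SEAP in supernatant read with QUANTI-Blue reagent (3 h, 37 °C), absorbance 640 nm; activity compared with untreated cells.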

PBMC [3] = assay: Immunomodulatory activity in human PBMCs assessed as increase in PMA/ionomycin-induced IL-1beta release at 20 uM incubated for 18 hrs by multiplexed cytokine assay; format: functional, cell-based
Procedure, shortened: (§1)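 Ficoll-isolated human PBMC, 1 × 10^6 cells per well, treated with 20 μM compound (DMSO ≤0.1%) plus PMA 3.33 ng/mL and ionomycin 500 nM for 18 h at 37 °C, 5% CO2. Cell-free supernatant cytokines measured by CBA human inflammatory kit on a flow cytometer against recombinant standards. Reported as % of PMA/ionomycin-only release; duplicates, three experiments, three donors.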

PBMC [4] = assay: Immunomodulatory activity in human PBMCs assessed as increase in PMA/ionomycin-induced IL-12p70 release at 20 uM incubated for 18 hrs by multiplexed cytokine assay; format: functional, cell-based; procedure, shortened: as §1
PBMC [5] = assay: Cytotoxicity against human PBMCs assessed as residual metabolic activity at 20 uM in presence of PMA and ionomycin after 18 hrs by MTS assay; format: ADME, cell-based
Procedure, shortened: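 Human PBMC (1 × 10^6 cells/mL, triplicate) given 20 μM compound together with PMA 3.33 ng/mL and ionomycin 500 nM for 18 h. MTS metabolic activity compared with the PMA/ionomycin-only control.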

PBMC [6] = assay: Immunomodulatory activity in human PBMCs assessed as increase in PMA/ionomycin-induced IL6 release at 20 uM incubated for 18 hrs by multiplexed cytokine assay; format: functional, cell-based; procedure, shortened: as §1
PBMC [7] = assay: Immunomodulatory activity in human PBMCs assessed as increase in PMA/ionomycin-induced IL-12p70 release at 20 uM by multiplexed cytokine assay; format: functional, cell-based; details: TDE = time-dependent effect; procedure, shortened: as §1
PBMC [8] = assay: Immunomodulatory activity in human PBMCs assessed as increase in PMA/ionomycin-induced IL6 release at 20 uM by multiplexed cytokine assay; format: functional, cell-based; details: TDE = time-dependent effect; procedure, shortened: as §1
PBMC [9] = assay: Immunomodulatory activity in human PBMCs assessed as increase in PMA/ionomycin-induced IL8 release at 20 uM incubated for 4 to 40 hrs by multiplexed cytokine assay; format: functional, cell-based
Procedure, shortened: (§2)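 PBMC time course: 20 μM compound with PMA 3.33 ng/mL and ionomycin 500 nM. Supernatants collected at 4, 18 and 40 h and cytokines read by cytometric bead array. Compared with PMA/ionomycin-only control; two independent experiments in duplicate, two donors.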

PBMC [10] = assay: Immunomodulatory activity in human PBMCs assessed as increase in PMA/ionomycin-induced IL6 release incubated for 18 hrs by multiplexed cytokine assay; format: functional, cell-based
PBMC [11] = assay: Immunomodulatory activity in human PBMCs assessed as increase in PMA/ionomycin-induced IL-12p70 release incubated for 18 hrs by multiplexed cytokine assay; format: functional, cell-based
PBMC [12] = assay: Immunomodulatory activity in human PBMCs assessed as increase in PMA/ionomycin-induced IL-1beta release at 20 uM by multiplexed cytokine assay; format: functional, cell-based; details: TDE = time-dependent effect; procedure, shortened: as §1
PBMC [13] = assay: Immunomodulatory activity in human PBMCs assessed as increase in PMA/ionomycin-induced TNFalpha release at 20 uM by multiplexed cytokine assay; format: functional, cell-based; details: TDE = time-dependent effect; procedure, shortened: as §1
PBMC [14] = assay: Immunomodulatory activity in human PBMCs assessed as increase in PMA/ionomycin-induced IL10 release at 0.2 to 200 uM incubated for 18 hrs by multiplexed cytokine assay; format: functional, cell-based
Procedure, shortened: (§3)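 Human PBMC stimulated with PMA 3.33 ng/mL and ionomycin 500 nM plus compound at 0.2, 2, 20 or 200 μM for 18 h. Supernatant cytokines quantified by cytometric bead array. Compared with PMA/ionomycin-only cells; two independent experiments in duplicate, two donors, mean ± SD.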

PBMC [15] = assay: Immunomodulatory activity in human PBMCs assessed as increase in PMA/ionomycin-induced IL10 release at 20 uM incubated for 4 to 40 hrs by multiplexed cytokine assay; format: functional, cell-based; procedure, shortened: as §2
PBMC [16] = assay: Immunomodulatory activity in human PBMCs assessed as increase in PMA/ionomycin-induced TNFalpha release incubated for 18 hrs by multiplexed cytokine assay; format: functional, cell-based; procedure, shortened: as §1
PBMC [17] = assay: Immunomodulatory activity in human PBMCs assessed as increase in PMA/ionomycin-induced IL8 release at 0.2 to 200 uM incubated for 18 hrs by multiplexed cytokine assay; format: functional, cell-based; procedure, shortened: as §3
PBMC [18] = assay: Immunomodulatory activity in human PBMCs assessed as increase in PMA/ionomycin-induced IL-1beta release incubated for 18 hrs by multiplexed cytokine assay; format: functional, cell-based

| Activity [2] | Compound | viability at 18 h, 20 µM [1] | Activity (PBMC [3]) | Activity (PBMC [4]) | Activity (PBMC [5]) | Activity (PBMC [6]) | Activity (PBMC [7]) | Activity (PBMC [8]) | Activity (PBMC [9]) | Activity (PBMC [10]) | Activity (PBMC [11]) | Activity (PBMC [12]) | Activity (PBMC [13]) | Activity (PBMC [14]) | Activity (PBMC [15]) | Activity (PBMC [16]) | Activity (PBMC [17]) | Activity (PBMC [18]) |
| --- | --- | --- | --- | --- | --- | --- | --- | --- | --- | --- | --- | --- | --- | --- | --- | --- | --- | --- |
| inactive | CCOC(=O)CC[C@@H](NC(=O)[C@H](C)NC(=O)C1=C2c3ccccc3S(=O)(=O)N2CCC1)C(=O)OCC | ≥ 90% | Active | Active | Non-toxic | Active | – | – | – | – | – | – | – | – | – | – | – | – |
| inactive | CCOC(=O)CC[C@@H](NC(=O)[C@H](C)NC(=O)COCCN1C(=O)c2ccccc2S1(=O)=O)C(N)=O | ≥ 90% | inactive | inactive | Non-toxic | inactive | – | – | – | – | – | – | – | – | – | – | – | – |
| inactive | CCOC(=O)CC[C@@H](NC(=O)[C@H](C)NC(=O)CNC(=O)c1cc2ccccc2[nH]1)C(=O)OCC | ≥ 90% | Active | Active | Non-toxic | Active | tde | tde | inactive | Dose-dependent effect | Dose-dependent effect | tde | tde | inactive | inactive | Dose-dependent effect | inactive | Dose-dependent effect |
| inactive | CCOC(=O)CC[C@@H](NC(=O)[C@H](C)NC(=O)CCCCN1C(=O)c2ccccc2S1(=O)=O)C(=O)OCC | ≥ 90% | inactive | inactive | Non-toxic | inactive | – | – | – | – | – | – | – | – | – | – | – | – |
| inactive | CCOC(=O)CC[C@@H](NC(=O)[C@H](C)NC(=O)COCCN1C(=O)c2ccccc2S1(=O)=O)C(=O)OCC | ≥ 90% | inactive | inactive | Non-toxic | inactive | – | – | – | – | – | – | – | – | – | – | – | – |
| inactive | CCCCOC(=O)[C@@H](CCC(N)=O)NC(=O)[C@H](C)NC(=O)[C@@H](C)O[C@H]1[C@H](O)[C@@H](CO)OC(O)[C@@H]1NC(C)=O (stereo partly specified) [MURABUTIDE] | ≥ 90% | Active | Active | Non-toxic | – | tde | tde | inactive | Dose-dependent effect | Dose-dependent effect | tde | tde | inactive | inactive | Dose-dependent effect | inactive | Dose-dependent effect |
| inactive | CCOC(=O)CC[C@@H](NC(=O)[C@H](C)NC(=O)CCCCN1C(=O)c2ccccc2S1(=O)=O)C(N)=O | ≥ 90% | inactive | inactive | Non-toxic | inactive | – | – | – | – | – | – | – | – | – | – | – | – |
| inactive | CCOC(=O)CC[C@@H](NC(=O)[C@H](C)NC(=O)CNC(=O)c1cc2ccccc2[nH]1)C(N)=O | ≥ 90% | inactive | inactive | Non-toxic | inactive | – | – | – | – | – | – | – | – | – | – | – | – |
